From PubChem BioAssay
FID counter: counter-screen for HCV NS3 helicase inhibitors: DNA intercalator displacement; DNA fluorescent intercalator displacement, fluorescence; inhibition, % at 7.9 µM; 290,000 tested, 0.17% active; AID 1845; in the data active = inhibition above about 37%;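 note: higher means more ethidium bromide displaced from hairpin DNA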
HCV NS3 hel inh: HCV NS3 helicase inhibition; NS3 helicase DNA unwinding, Cy5 molecular beacon fluorescence; inhibition, % at 10.9 µM; 290,000 tested, 0.56% active;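 active = inhibition above the mean of all tested compounds plus 3 SD, set per campaign, cut at about 35% in these data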
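Measured by: Cy5 fluorescence, 0 and 60 min reads / Assay system: NS3 helicase fragment of HCV / Control set: low DMSO, high thioflavine S at 110 µM / Times: 1 h reaction at 25 °C, ATP-initiated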
HSP90 inh: HSP90 refolding inhibition in rabbit reticulocyte lysate; luciferase refolding luminescence, 3 h; 290,000 tested, 0.91% active; inhibition, % at 5.6 µM; AID 1789;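 active = inhibition above the screen-wide mean plus 3 SD, computed separately per campaign, cut at about 16% in these data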;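 note: inhibitors lower the luminescence because luciferase stays unfolded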
HSF1 inh: HSF1 inhibition; NIH3T3-HGL HSE-luciferase, MG132-induced, luminescence 8 h; hits give low values; 300,000 tested, 0.77% active; activity change, negative = inhibition, % at 7.5 µM (by protocol); AID 2098;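 active = more than half of replicate wells show activity change below -50%, luminescence cut by over half; inconclusive = some wells, but at most half, below -50%; inactive = no replicate well below -50%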;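 note: luciferase reports HSF-1 transcriptional activity via heat shock element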
HSF-1 act: increases HSF-1 driven luciferase reporter signal. NIH3T3-HGL HSF-1 luciferase reporter, MG132, 8 h; 100% = twice DMSO control signal. 300,000 tested, 1.7% active. activation, % at 9 µM;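 active = mean replicate activation of at least 50% with a set share of replicates each reaching 50%; inconclusive = only one of those two conditions met; inactive = mean below 50% and too few replicates reaching it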
HCV core dimer: HCV core protein dimerization inhibition; TR-FRET GST/Flag-core106 dimerization, 1536-well; inhibition, % at 5 µM; 300,000 tested, 0.33% active; AID 1899;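 active = inhibition above the mean of all tested compounds plus 3 SD, set per screening campaign, cut at about 45% in these data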
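System: GST-tagged and Flag-tagged HCV core protein residues 1-106 / Input: core106 proteins, GST 13.5 nM and Flag 17 nM / Buffer or medium: KF-containing HEPES buffer, pH 7.45, DTT, CHAPS, BSA / Probe or stimulus: Eu-anti-GST and XL665-anti-Flag labelled anti-tag antibodies / Schedule: 4 h, 22.5 °C incubation / Technique: TR-FRET 671 and 617 nm emission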
Large screens that a line does not name were inactive. Only some compounds are listed: those with a hit (about 3.9% of all), similar ones and a draw of the others.

CC(=O)Nc1cccc(-c2nc3ccccc3o2)c1	HSF-1 act 73
Cc1nc2ccccn2c1-c1ccnn1S(=O)(=O)c1ccc(F)cc1	HSF1 inh -66.7
O=C1C(=O)c2ccc(-c3ccccc3)cc2-c2ccccc21	HSF1 inh -95.2
COc1ccc(NCc2nnc(SCC(=O)Nc3ccccc3)n2C)cc1	none
N#Cc1c(Cl)nc(N/N=C/c2ccccc2)c(Cl)c1Cl	HSF-1 act 63
CC(C)Oc1ccc(CN=C(N)N=C(N)N)cc1Cl	HSF-1 act 54.6
COCC(=O)NC1CCN(C(=O)NCc2ccccc2)CC1	none
COc1cc(SC)ccc1C(=O)Nc1nccs1	HSF-1 act 56.8
O=C(NCc1ccco1)c1ccc(-c2ccc(Cl)cc2)o1	none
O=C(CCl)Nc1cc(SCC(O)CO)cc([N+](=O)[O-])c1 (stereo unspecified)	HSF1 inh -71 (no result: HCV core dimer)
CCOc1ccccc1NC(=O)NCCN1CCCCC1	none
CCOC(=O)N1CCC(N2CCCC(CO)(Cc3cccc(Cl)c3)C2)CC1 (stereo unspecified)	none
COc1ccc(CN2CCNC(=O)C2CC(=O)O)cc1OC (stereo unspecified)	none
Cc1cc(C(=O)c2ccc(C(C)(C)C)cc2)c(NC(=O)CCl)s1	HSF-1 act 94.0
CCS(=O)(=O)N1Cc2ccccc2CC1C(=O)Nc1ccc(NC(C)=O)cc1 (stereo unspecified)	none
CCCC(=O)Nc1c(C)n[nH]c1C	none
Cc1nn(CC(=O)Nc2ccc3c(c2)nc(CCN2CCCCC2)n3C)c(=O)c2ccccc12	HSF-1 act 53.4
Cc1cc(-n2c(C)cc(C(=S)N3CCOCC3)c2C)ccc1Br	none
Cc1ccc(C)c(NC(=O)COC(=O)CC2c3ccccc3CCN2S(=O)(=O)c2ccc(F)cc2)c1 (stereo unspecified)	none
Cc1cccc(NC(=O)CNC(=O)c2ccc3nc[nH]c3c2)c1C	none (no result: FID counter, HCV NS3 hel inh, HSP90 inh)
CCCNC(=O)c1nnsc1S(=O)c1ccc(Cl)cc1 (stereo unspecified)	HSF1 inh -95.8 (no result: HCV core dimer)
Cc1ccc(S(=O)(=O)N2CCC(C(=O)NCCCN3CCCC3=O)CC2)cc1C	none
C/C(CC(=O)Nc1cccc2c1CCCC2)=N\NC(=O)COc1ccccc1	HSF-1 act 61
Cc1cc(C)n(-c2nc3ccccc3nc2N2CCC(C)CC2)n1	none
COc1ccc(S(=O)(=O)N2CCc3ccccc32)cc1[N+](=O)[O-]	none
O=C(COc1ccc(Br)cc1Br)NC(=O)NC1CCCC1	none
COc1ccc(C(=O)N/C(=C\c2cccs2)c2nc3ccccc3[nH]2)cc1OC	HSF1 inh -60.4
COCCN(C(=S)Nc1c(C)cccc1C)C(C)c1cccnc1 (stereo unspecified)	HSF1 inh -52
COc1ccc2[nH]c(=O)c(CN(C3CCCCC3)C(c3nnnn3Cc3ccco3)C(C)C)cc2c1 (stereo unspecified)	HSF-1 act 118.5, HCV core dimer 69.5
O=C(N/N=C/C=C/c1ccc([N+](=O)[O-])cc1)c1cccs1	HCV core dimer 48.9
COC(=O)c1sc(NC(=O)COc2ccccc2C)nc1C	HSF-1 act 56.8
COC1CCCN(C(=O)c2ccc(OC3CCN(CCc4ccccc4)CC3)cc2)C1 (stereo unspecified)	HSF1 inh -74
Nc1c(C(=O)N/N=C/c2cccnc2)oc2nc(-c3ccco3)cc(-c3ccco3)c12	none
O=C(Cc1ccc(Cl)cc1)Nc1ccc(N2CCN(C(=O)c3ccco3)CC2)cc1	HSF-1 act 80.2
COc1ccc2c(c1)CCc1c(C(=O)NCc3cccnc3)noc1-2	none
Cc1cc(C)n(Cc2ccc(C(=O)Nc3ccc(Br)cc3C)o2)n1	none
c1ccc(CNn2nnnc2-c2ccccc2)cc1	none
C=CCn1c(-c2cccc([N+](=O)[O-])c2)n[nH]c1=S	none
O=C(/C=C/c1ccccc1Cl)NCCCn1ccnc1	none
O=C(O)C(C(=O)/C=C/c1ccco1)=C1SCCS1	none
O=C(c1ccc(OC2CCN(CCc3ccccc3)CC2)cc1)N1CCCC(O)C1 (stereo unspecified)	none
O=C1NC(=Nc2ccccc2Cl)S/C1=C\c1ccc(C(=O)O)cc1	none
Cc1ccc(-c2nnc(-c3ccc4c(c3)OCO4)o2)cc1	none
CC(C)n1cc(CN2CCCC(CO)(Cc3cccc(Cl)c3)C2)cn1 (stereo unspecified)	none
COCc1cc(=O)oc2cc(NC(=O)c3ccc(C(C)(C)C)cc3)ccc12	HSF-1 act 56.8
COc1cc(/C=C2/NC(=O)N(Cc3ccccc3F)C2=O)ccc1O	HSF-1 act 107.4
Fc1ccc(N/N=C/c2ccc(N3CCOCC3)cc2)c(F)c1	none
COC(=O)c1ccc(OC(=O)c2ccncc2)cc1O	none
CC(C)(C)c1ccc(/C=N/NC(=S)NC2CCCCC2)cc1	HSF-1 act 55.8
NC(=NCCc1ccccc1)NS(=O)(=O)c1ccc2ccccc2c1	none
COc1ccc(-c2cc(-c3ccc(OC)cc3)c(C#N)c(SC)n2)cc1	HCV core dimer 75
Cc1cc(NC(c2cccnc2)c2c(C)[nH]c3ccccc23)no1 (stereo unspecified)	HSP90 inh 16
CCc1ccc(N(C(=O)c2snc(C(N)=O)c2N)C(C(=O)NCCC(C)C)c2c[nH]c3ccccc23)cc1 (stereo unspecified)	HSF-1 act 57
COC(=O)c1c(NC(=O)COC(=O)c2ccccc2O)sc2c1CCCCC2	none
CCCn1c(C)cc(C(=O)COc2ncnc3sccc23)c1C	none
O=C(Nc1ccc(Cl)c(Cl)c1)c1ccc(Cn2cc(Cl)cn2)cc1	HSF-1 act 72.2 (no result: HCV core dimer)
Cc1cccc(C)c1OCC(O)CNC(C)c1ccccc1 (stereo unspecified)	none
COc1ccc(-c2cn3c(C)c(C(=O)N4CCN(c5ccc(F)cc5)CC4)sc3n2)cc1	HSP90 inh 68
CCN1CCN(c2nc(N(C)c3ccccc3)nc(N)c2[N+](=O)[O-])CC1	none
COC(=O)c1cc2ccsc2n1CC(=O)N(C)C1CCCCC1	none
CCCN1C(=O)S/C(=C\c2ccc(N3CCOCC3)o2)C1=O	HSF-1 act 93
COc1ccc(/C=N\NC(=O)COc2ccccc2)c(C(=O)O)c1OC	none
CCN(CC)c1ccc(C(=O)OCC(=O)Nc2sccc2C#N)cc1	HSF-1 act 58
CC1(C)COC(/C=C/c2ccc([N+](=O)[O-])cc2)=N1	HSF-1 act 118.1
O=c1c2ccccc2cnn1-c1nc2ccccc2[nH]1	HSP90 inh 92, HSF1 inh -83 (no result: HCV core dimer)
COc1ccc(CN2CCNC(=O)C2CC(=O)NC2CC(C)(C)CC(C)(C)C2)cc1OC (stereo unspecified)	HSF1 inh -70.4
CC1CC(C)CN(C(=O)CCn2c(=O)oc3ccccc32)C1 (stereo unspecified)	none
CN(C)CCNC(=O)CN1C(=O)COc2ccc(C(C)(C)C)cc21	HSF1 inh -67.9
